pIC50: −log10 of the molar value. Each block holds one compound with its values, some of them ahead of it.
Experiments:
CDK2/Cyclin A2 [1] = biological target: T1, CDK2/Cyclin A2 (Homo sapiens, UniProt P24941); experiment: Inhibition of human CDK2/Cyclin A2 using PKTPKKAKKL as substrate by PK/LDH spectrophotometric analysis; type: protein-complex assay
CDK2/Cyclin A2 [2] = biological target: T1, CDK2/Cyclin A2; experiment: Inhibition of human CDK2/Cyclin A2 using PKTPKKAKKL as substrate by fluorescence assay; type: protein-complex assay
[3] = Cytotoxicity against mouse GC-1 cells after 72 hrs by MTT assay; type: functional, cell-based; conditions: GC-1, 72 h
Procedure, shortened: (§1)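 Cells kept in RPMI or DMEM with 10% FBS at 37 °C, 5% CO₂ and allowed to attach overnight; 72 h with increasing inhibitor concentrations; then 1 mg/mL MTT for 3 h, DMSO solubilisation, OD read at 540 nm. Testis lines had culture conditions adapted to them. Dose-response in triplicate, 9 concentrations between 0.02 and 100 μM, averaged.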

[4] = Cytotoxicity against mouse TM4 cells after 72 hrs by MTT assay; type: functional, cell-based; conditions: TM4, 72 h; procedure, shortened: as §1
[5] = Cytotoxicity against mouse GC-2 cells after 72 hrs by MTT assay; type: functional, cell-based; conditions: GC-2, 72 h; procedure, shortened: as §1
BT-549 = experiment: Cytotoxicity against human BT549 cells after 72 hrs by resazurin/resorufin-based fluorescence assay; type: functional, cell-based; conditions: BT-549, 72 h
Procedure, shortened: (§2)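 CellTiter-Blue viability: 1200 cells per well seeded, incubated overnight at 37 °C, 5% CO₂; drugs serially diluted 2:3 in medium, four replicate wells per concentration plus four diluent-only control wells; 72 h exposure; resazurin reduction to resorufin read by fluorescence (579 nm ex/584 nm em). IC50 is the average of three data sets, each using nine concentrations between 0.004 μM and 12.5 μM.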

[6] = Cytotoxicity against human RPMI18226 cells after 72 hrs by resazurin/resorufin-based fluorescence assay; type: functional, cell-based; conditions: RPMI18226, 72 h
SW872 = experiment: Cytotoxicity against human SW872 cells after 72 hrs by resazurin/resorufin-based fluorescence assay; type: functional, cell-based; conditions: SW872, 72 h
MCF7 = experiment: Cytotoxicity against human MCF7 cells after 72 hrs by resazurin/resorufin-based fluorescence assay; type: functional, cell-based; conditions: MCF7, 72 h
HOS-TE85 = experiment: Cytotoxicity against human MNNG-HOS cells after 72 hrs by resazurin/resorufin-based fluorescence assay; type: functional, cell-based; conditions: HOS-TE85, 72 h
[7] = Cytotoxicity against human MDA-MB-436 cells after 72 hrs by resazurin/resorufin-based fluorescence assay; type: functional, cell-based; conditions: MDA-MB-436, 72 h
U-266 = experiment: Cytotoxicity against human U266 cells after 72 hrs by resazurin/resorufin-based fluorescence assay; type: functional, cell-based; conditions: U-266, 72 h
[8] = Cytotoxicity against human NCI-H929 cells after 72 hrs by resazurin/resorufin-based fluorescence assay; type: functional, cell-based; conditions: NCI-H929, 72 h
MDA-MB-231 = experiment: Cytotoxicity against human MDA-MB-231 cells after 72 hrs by resazurin/resorufin-based fluorescence assay; type: functional, cell-based; conditions: MDA-MB-231, 72 h
T47D = experiment: Cytotoxicity against human T47D cells after 72 hrs by resazurin/resorufin-based fluorescence assay; type: functional, cell-based
SK-ES1 = experiment: Cytotoxicity against human SK-ES-1 cells after 72 hrs by resazurin/resorufin-based fluorescence assay; type: functional, cell-based; conditions: SK-ES1, 72 h
A673 = experiment: Cytotoxicity against human A673 cells after 72 hrs by resazurin/resorufin-based fluorescence assay; type: functional, cell-based; conditions: A673, 72 h
SK-BR-3 = experiment: Cytotoxicity against human SK-BR-3 cells after 72 hrs by resazurin/resorufin-based fluorescence assay; type: functional, cell-based; conditions: SK-BR-3, 72 h; procedure, shortened: as §2
MDA-MB-468 = experiment: Cytotoxicity against human MDA-MB-468 cells after 72 hrs by MTT assay; type: functional, cell-based; conditions: MDA-MB-468, 72 h; procedure, shortened: as §1
SK-UT-1 = experiment: Cytotoxicity against human SK-UT-1 cells after 72 hrs by resazurin/resorufin-based fluorescence assay; type: functional, cell-based; conditions: SK-UT-1, 72 h

pIC50 (CDK2/Cyclin A2 [1]): < 4.00
Structure (SMILES): C=CCNc1nc(N)c(C(=O)c2ccc(Cl)cc2)s1

pIC50 (CDK2/Cyclin A2 [1]): 5.46
Structure (SMILES): Nc1nc(Nc2ccc(S(N)(=O)=O)cc2)sc1C(=O)C1CCCCC1

pIC50 (CDK2/Cyclin A2 [2]): 7.00
Structure (SMILES): COc1cccc(C(=O)c2sc(Nc3ccc(S(N)(=O)=O)cc3)nc2N)c1

pIC50 (CDK2/Cyclin A2 [1]): 5.80
Structure (SMILES): Nc1nc(Nc2ccccc2)sc1C(=O)c1cccc(F)c1
pIC50 [3]: 5.44
pIC50 [4]: 5.29
pIC50 [5]: 5.39

pIC50 (CDK2/Cyclin A2 [2]): 6.89
Structure (SMILES): Nc1nc(Nc2ccc(S(N)(=O)=O)cc2)sc1C(=O)c1ccccc1
pIC50 [3]: 4.77
pIC50 [4]: 5.04
pIC50 [5]: 5.21

pIC50 (CDK2/Cyclin A2 [1]): 5.46
Structure (SMILES): CC(C)(C)OC(=O)N1CCC(Nc2nc(N)c(C(=O)c3cccnc3)s2)CC1

pIC50 (CDK2/Cyclin A2 [1]): 5.32
Structure (SMILES): NC(=O)c1sc(Nc2ccc(S(N)(=O)=O)cc2)nc1N

pIC50 (CDK2/Cyclin A2 [1]): < 4.00
Structure (SMILES): CN(C)/C=C/C(=O)c1sc(Nc2ccc(S(N)(=O)=O)cc2)nc1N

pIC50 (CDK2/Cyclin A2 [1]): < 4.00
Structure (SMILES): CC(=O)c1sc(Nc2ccccc2)nc1N

pIC50 (CDK2/Cyclin A2 [1]): < 4.00
Structure (SMILES): C=CCNc1nc(N)c(C(=O)Nc2cc(C)no2)s1

pIC50 (CDK2/Cyclin A2 [1]): 4.09
Structure (SMILES): Nc1nc(Nc2ccc(S(N)(=O)=O)cc2)sc1C(=O)c1ccc2ccccc2c1
pIC50 (BT-549): < 5.00
pIC50 [6]: < 5.00
pIC50 (SW872): < 5.00
pIC50 (MCF7): 5.23
pIC50 (HOS-TE85): 5.01
pIC50 [7]: 5.28
pIC50 (U-266): 5.10
pIC50 [8]: 5.37
pIC50 (MDA-MB-231): < 5.00
pIC50 (T47D): 5.35
pIC50 (SK-ES1): 5.32
pIC50 (A673): 5.43
pIC50 (SK-BR-3): 5.21
pIC50 (MDA-MB-468): 5.26

pIC50 (CDK2/Cyclin A2 [1]): 4.77
Structure (SMILES): CCNc1nc(N)c(C(=O)c2ccccc2)s1

pIC50 (CDK2/Cyclin A2 [2]): 7.30
Structure (SMILES): Nc1nc(Nc2ccc(S(N)(=O)=O)cc2)sc1C(=O)c1cccc(F)c1
pIC50 (BT-549): < 5.00
pIC50 [6]: 5.17
pIC50 (SW872): 5.51
pIC50 (MCF7): 5.89
pIC50 (HOS-TE85): 5.66
pIC50 [7]: 5.89
pIC50 (U-266): 5.82
pIC50 [8]: 6.00
pIC50 (MDA-MB-231): 5.92
pIC50 (SK-UT-1): 5.80
pIC50 (T47D): 6.01
pIC50 (SK-ES1): 5.96
pIC50 (A673): 6.35
pIC50 (SK-BR-3): 5.92
pIC50 [3]: 5.19
pIC50 [4]: 5.32
pIC50 [5]: 5.41
pIC50 (MDA-MB-468): 6.10

pIC50 (CDK2/Cyclin A2 [1]): 4.02
Structure (SMILES): CNc1nc(N)c(C(=O)c2ccccc2)s1

pIC50 (CDK2/Cyclin A2 [1]): 4.82
Structure (SMILES): C=CCNc1nc(N)c(C(=O)c2ccccc2)s1

pIC50 (CDK2/Cyclin A2 [2]): 6.24
Structure (SMILES): Nc1nc(Nc2ccc(S(N)(=O)=O)cc2)sc1C(=O)c1cccc(C(F)(F)F)c1

pIC50 (CDK2/Cyclin A2 [1]): 5.66
Structure (SMILES): Nc1nc(Nc2ccccc2)sc1C(=O)c1cccc([N+](=O)[O-])c1

pIC50 (CDK2/Cyclin A2 [2]): 7.15
Structure (SMILES): Nc1cccc(C(=O)c2sc(Nc3ccc(S(N)(=O)=O)cc3)nc2N)c1
pIC50 (BT-549): < 5.00
pIC50 [6]: < 5.00
pIC50 (SW872): < 5.00
pIC50 (MCF7): < 5.00
pIC50 (HOS-TE85): < 5.00
pIC50 [7]: < 5.00
pIC50 (U-266): 5.26
pIC50 [8]: 5.17
pIC50 (MDA-MB-231): < 5.00
pIC50 (SK-UT-1): < 5.00
pIC50 (T47D): 5.24
pIC50 (SK-ES1): 5.01
pIC50 (A673): 5.06
pIC50 (SK-BR-3): 5.39

pIC50 (CDK2/Cyclin A2 [1]): < 4.00
Structure (SMILES): C=CCNc1nc(N)c(C(=O)c2ccc(F)cc2)s1

pIC50 (CDK2/Cyclin A2 [1]): 5.06
Structure (SMILES): Nc1ccc(C(=O)c2sc(Nc3ccc(S(N)(=O)=O)cc3)nc2N)cc1

pIC50 (CDK2/Cyclin A2 [1]): 5.11
Structure (SMILES): Nc1nc(Nc2cccc(S(N)(=O)=O)c2)sc1C(=O)c1cccnc1

pIC50 (CDK2/Cyclin A2 [1]): 4.37
Structure (SMILES): Nc1nc(NC2CCNCC2)sc1C(=O)c1cccnc1

pIC50 (CDK2/Cyclin A2 [1]): 5.70
Structure (SMILES): CC(C)Nc1nc(N)c(C(=O)c2ccccc2)s1

pIC50 (CDK2/Cyclin A2 [1]): < 4.00
Structure (SMILES): Nc1nc(Nc2ccc(C(F)(F)F)cc2)sc1C(=O)c1ccccc1

pIC50 (CDK2/Cyclin A2 [2]): 6.19
Structure (SMILES): Nc1nc(Nc2ccccc2)sc1C(=O)c1cccnc1
pIC50 [3]: 5.23
pIC50 [4]: 5.26
pIC50 [5]: 5.02

pIC50 (CDK2/Cyclin A2 [1]): < 4.00
Structure (SMILES): NC(=O)c1sc(Nc2ccccc2)nc1N
pIC50 [3]: < 4.22
pIC50 [4]: < 4.22
pIC50 [5]: < 4.22

pIC50 (CDK2/Cyclin A2 [1]): 4.77
Structure (SMILES): COc1ccc(C(=O)c2sc(Nc3ccc(S(N)(=O)=O)cc3)nc2N)cc1

pIC50 (CDK2/Cyclin A2 [1]): 4.00
Structure (SMILES): Nc1nc(Nc2ccccc2)sc1C(=O)c1cccc(Cl)c1

pIC50 (CDK2/Cyclin A2 [1]): 4.43
Structure (SMILES): C=CCNc1nc(N)c(C(=O)c2ccc(C)cc2)s1

pIC50 (CDK2/Cyclin A2 [1]): 5.05
Structure (SMILES): CCCNc1nc(N)c(C(=O)c2ccccc2)s1

pIC50 (CDK2/Cyclin A2 [1]): 5.24
Structure (SMILES): Nc1nc(Nc2cccc(F)c2)sc1C(=O)c1ccccc1

pIC50 (CDK2/Cyclin A2 [2]): 6.28
Structure (SMILES): CC(C)Nc1nc(N)c(C(=O)c2cccnc2)s1
